{"source": "ChEMBL document CHEMBL1126909", "about": "“Synthesis and pharmacological examination of benzofuran, indan, and tetralin analogues of 3,4-(methylenedioxy)amphetamine” (J Med Chem, 1993)", "key": {"Rattus norvegicus [1]": {"species_on_record": "Rattus norvegicus", "assay": "Tested for drug-discrimination stimulus effect in 3-trained rats", "assay_type": "functional"}, "Rattus norvegicus [2]": {"test_system": "Rattus norvegicus", "assay": "Percentage of nondisrupted animals selecting drug liver in (S)-amphetamine trained at 0.500 mg/kg", "assay_type": "functional", "details": "dose 0.5 mg/kg", "summary_of_the_method": "(§1)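 Rats and training are as above: male Sprague-Dawley, food-restricted, with training doses per drug group. Test drug was given ip in saline 30 min before extinction sessions. %SDL is the share of nondisrupted rats reaching 50 presses on the drug lever. A rat not completing 50 presses in 5 min was scored as disrupted.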"}, "Rattus norvegicus [3]": {"test_system": "Rattus norvegicus", "assay": "Number of animals tested to that of number of animals disrupted in (s)-amphetamine trained at 0.125 mg/kg; Number of animals tested=15", "assay_type": "functional", "summary_of_the_method": "(§2)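 Drug-discrimination rats were male Sprague-Dawley, 175–200 g, kept at about 80% of free-feeding weight. They were trained against saline on (S)-1c·HCl 1.75 mg/kg, 3·HCl 1.71 mg/kg or (S)-amphetamine sulfate 1 mg/kg. Test drug was given ip in 0.9% saline at 1 mL/kg, 30 min before sessions run under extinction. A session ended at 50 presses on one lever; failing 50 presses within 5 min was scored as disrupted.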"}, "Rattus norvegicus [4]": {"test_system": "Rattus norvegicus", "assay": "Number of animals tested to that of number of animals disrupted in 3 trained at 0.500 mg/kg; Number of animals tested=12", "assay_type": "functional", "details": "dose 0.5 mg/kg", "summary_of_the_method": "as §2"}, "Rattus norvegicus [5]": {"test_system": "Rattus norvegicus", "assay": "Percentage of nondisrupted animals selecting drug liver in (S)-amphetamine trained at 0.250 mg/kg", "assay_type": "functional", "details": "dose 0.25 mg/kg", "summary_of_the_method": "as §1"}, "Rattus norvegicus [6]": {"test_system": "Rattus norvegicus", "assay": "Number of animals tested to that of number of animals disrupted in S-1c trained at 1 mg/kg; Number of animals tested=9", "assay_type": "functional", "summary_of_the_method": "as §2"}, "Rattus norvegicus [7]": {"test_system": "Rattus norvegicus", "assay": "Percentage of nondisrupted animals selecting drug liver in S-1c trained at 0.125 mg/kg", "assay_type": "functional", "summary_of_the_method": "as §1"}, "Rattus norvegicus [8]": {"test_system": "Rattus norvegicus", "assay": "Percentage of nondisrupted animals selecting drug liver in 3 trained at 0.125 mg/kg", "assay_type": "functional", "summary_of_the_method": "as §1"}, "Rattus norvegicus [9]": {"test_system": "Rattus norvegicus", "assay": "Number of animals tested to that of number of animals disrupted in S-1c trained at 0.250 mg/kg; Number of animals tested=15", "assay_type": "functional", "details": "dose 0.25 mg/kg", "summary_of_the_method": "as §2"}, "Rattus norvegicus [10]": {"test_system": "Rattus norvegicus", "assay": "Number of animals tested to that of number of animals disrupted in (s)-amphetamine trained at 0.250 mg/kg; Number of animals tested=14", "assay_type": "functional", "details": "dose 0.25 mg/kg", "summary_of_the_method": "as §2"}, "Rattus norvegicus [11]": {"test_system": "Rattus norvegicus", "assay": "Number of animals tested to that of number of animals disrupted in 3 trained at 0.125 mg/kg; Number of animals tested=10", "assay_type": "functional", "summary_of_the_method": "as §2"}, "Rattus norvegicus [12]": {"test_system": "Rattus norvegicus", "assay": "Percentage of nondisrupted animals selecting drug liver in (S)-amphetamine trained at 1 mg/kg", "assay_type": "functional", "summary_of_the_method": "as §1"}, "Rattus norvegicus [13]": {"test_system": "Rattus norvegicus", "assay": "Tested for drug-discrimination stimulus effect at 0.250 mg/kg in s)-amphetamine trained animals; NS= No substitution", "assay_type": "functional, organism-based", "parameters": "dose 0.25 mg/kg", "summary_of_the_method": "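Food-restricted male Sprague-Dawley rats were trained to tell (S)-amphetamine sulfate 1 mg/kg from saline. Test drug was given ip in 0.9% saline 30 min before extinction sessions, with 50 presses on one lever required within 5 min. No substitution was defined as 59% or less of nondisrupted rats selecting the drug lever, judged on the maximum across doses.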"}, "Rattus norvegicus [14]": {"test_system": "Rattus norvegicus", "assay": "Percentage of nondisrupted animals selecting drug liver in S-1c trained at 0.250 mg/kg", "assay_type": "functional", "details": "dose 0.25 mg/kg"}, "Rattus norvegicus [15]": {"test_system": "Rattus norvegicus", "assay": "Percentage of nondisrupted animals selecting drug liver in (S)-amphetamine trained at 0.125 mg/kg", "assay_type": "functional", "summary_of_the_method": "as §1"}, "Rattus norvegicus [16]": {"test_system": "Rattus norvegicus", "assay": "Number of animals tested to that of number of animals disrupted in 3 trained at 1 mg/kg; Number of animals tested=10", "assay_type": "functional", "summary_of_the_method": "as §2"}, "Rattus norvegicus [17]": {"species_on_record": "Rattus norvegicus", "assay": "Inhibitory concentration against [3H]- 5-HT uptake in crude rat synaptosomes", "assay_type": "functional", "details": "Brain", "summary_of_the_method": "(§3)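 Crude synaptosomes from male Sprague-Dawley rat tissue homogenised in ice-cold isotonic sucrose. Preincubated 5 min at 37 °C under aeration with pargyline (final 100 μM), then chilled. Tritiated transmitter added at 10 nM final and uptake run 5 min at 37 °C. Catecholamine buffer had 0.06 mM ascorbate. Filtered and counted by scintillation. 9–10 concentrations in triplicate, 3–4 experiments, four-parameter logistic fit for IC50 ± SEM.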"}, "Rattus norvegicus [18]": {"test_system": "Rattus norvegicus", "assay": "Percentage of nondisrupted animals selecting drug liver in S-1c trained at 0.500 mg/kg", "assay_type": "functional", "details": "dose 0.5 mg/kg", "summary_of_the_method": "(§4)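 Male Sprague-Dawley rats (175–200 g) held at about 80% of free-feeding weight were trained on two levers to tell (S)-1c·HCl 1.75 mg/kg from saline. Test drugs were given in 0.9% saline, ip, 30 min before sessions run under extinction. A session ended at 50 presses on one lever, or was scored disrupted if not done within 5 min. %SDL counts nondisrupted rats. ED50 and 95% CI were derived by Litchfield–Wilcoxon.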"}, "Rattus norvegicus [19]": {"test_system": "Rattus norvegicus", "assay": "Tested for drug-discrimination stimulus effect at 0.250 mg/kg in S-1c trained animals; 0.15-0.28", "assay_type": "functional", "summary_of_the_method": "as §4"}, "Rattus norvegicus [20]": {"test_system": "Rattus norvegicus", "assay": "Number of animals tested to that of number of animals disrupted in S-1c trained at 0.500 mg/kg; Number of animals tested=15", "assay_type": "functional", "details": "dose 0.5 mg/kg", "summary_of_the_method": "as §2"}, "Rattus norvegicus [21]": {"test_system": "Rattus norvegicus", "assay": "Percentage of nondisrupted animals selecting drug liver in 3 trained at 1 mg/kg", "assay_type": "functional", "summary_of_the_method": "as §1"}, "Rattus norvegicus [22]": {"species_on_record": "Rattus norvegicus", "assay": "Inhibitory concentration against [3H]- DA uptake in crude rat synaptosomes", "assay_type": "functional", "details": "Brain", "summary_of_the_method": "as §3"}, "Rattus norvegicus [23]": {"test_system": "Rattus norvegicus", "assay": "Percentage of nondisrupted animals selecting drug liver in 3 trained at 0.500 mg/kg", "assay_type": "functional", "details": "dose 0.5 mg/kg", "summary_of_the_method": "as §1"}, "Rattus norvegicus [24]": {"test_system": "Rattus norvegicus", "assay": "Number of animals tested to that of number of animals disrupted in S-1c trained at 0.125 mg/kg; Number of animals tested=14", "assay_type": "functional", "summary_of_the_method": "as §2"}, "Rattus norvegicus [25]": {"test_system": "Rattus norvegicus", "assay": "Number of animals tested to that of number of animals disrupted in (s)-amphetamine trained at 0.500 mg/kg; Number of animals tested=15", "assay_type": "functional", "details": "dose 0.5 mg/kg"}, "Rattus norvegicus [26]": {"test_system": "Rattus norvegicus", "assay": "Percentage of nondisrupted animals selecting drug liver in 3 trained at 0.250 mg/kg", "assay_type": "functional", "details": "dose 0.25 mg/kg", "summary_of_the_method": "as §1"}, "Rattus norvegicus [27]": {"test_system": "Rattus norvegicus", "assay": "Number of animals tested to that of number of animals disrupted in (s)-amphetamine trained at 1 mg/kg; Number of animals tested=10", "assay_type": "functional", "summary_of_the_method": "as §2"}, "Rattus norvegicus [28]": {"test_system": "Rattus norvegicus", "assay": "Percentage of nondisrupted animals selecting drug liver in S-1c trained at 1 mg/kg", "assay_type": "functional"}, "Rattus norvegicus [29]": {"species_on_record": "Rattus norvegicus", "assay": "Inhibitory concentration against [3H]- NE uptake in crude rat synaptosomes", "assay_type": "functional", "details": "Brain", "summary_of_the_method": "as §3"}, "Rattus norvegicus [30]": {"test_system": "Rattus norvegicus", "assay": "Number of animals tested to that of number of animals disrupted in 3 trained at 0.250 mg/kg; Number of animals tested=11", "assay_type": "functional", "details": "dose 0.25 mg/kg", "summary_of_the_method": "as §2"}}, "note": "The source made the active and inactive calls."}
{"smiles": "COc1cc2c(cc1C)CC(N)C2", "note": "(stereo not given)", "values": [{"measurement": "ED50", "setting": "Rattus norvegicus [1]", "value": 0.56, "unit": "mg/kg"}]}
{"smiles": "CC(N)Cc1ccc2c(c1)CCC2", "note": "(stereo not given)", "values": [{"measurement": "SDL", "setting": "Rattus norvegicus [2]", "value": 0, "unit": "%"}, {"measurement": "Activity", "setting": "Rattus norvegicus [3]", "value": 2}, {"measurement": "Activity", "setting": "Rattus norvegicus [4]", "value": 6}, {"measurement": "SDL", "setting": "Rattus norvegicus [5]", "value": 0, "unit": "%"}, {"measurement": "Activity", "setting": "Rattus norvegicus [6]", "value": 2}, {"measurement": "SDL", "setting": "Rattus norvegicus [7]", "value": 9, "unit": "%"}, {"measurement": "SDL", "setting": "Rattus norvegicus [8]", "value": 13, "unit": "%"}, {"measurement": "Activity", "setting": "Rattus norvegicus [9]", "value": 5}, {"measurement": "Activity", "setting": "Rattus norvegicus [10]", "value": 2}, {"measurement": "Activity", "setting": "Rattus norvegicus [11]", "value": 2}, {"measurement": "SDL", "setting": "Rattus norvegicus [12]", "value": 0, "unit": "%"}, {"measurement": "ED50", "setting": "Rattus norvegicus [13]", "value": "inactive"}, {"measurement": "SDL", "setting": "Rattus norvegicus [14]", "value": 70, "unit": "%"}, {"measurement": "SDL", "setting": "Rattus norvegicus [15]", "value": 0, "unit": "%"}, {"measurement": "Activity", "setting": "Rattus norvegicus [16]", "value": 8}, {"measurement": "IC50", "setting": "Rattus norvegicus [17]", "value": 82, "unit": "nM"}, {"measurement": "SDL", "setting": "Rattus norvegicus [18]", "value": 100, "unit": "%"}, {"measurement": "ED50", "setting": "Rattus norvegicus [19]", "value": 0.2, "unit": "mg/kg"}, {"measurement": "Activity", "setting": "Rattus norvegicus [20]", "value": 3}, {"measurement": "SDL", "setting": "Rattus norvegicus [21]", "value": 100, "unit": "%"}, {"measurement": "IC50", "setting": "Rattus norvegicus [22]", "value": 1850, "unit": "nM"}, {"measurement": "SDL", "setting": "Rattus norvegicus [23]", "value": 83, "unit": "%"}, {"measurement": "Activity", "setting": "Rattus norvegicus [24]", "value": 3}, {"measurement": "Activity", "setting": "Rattus norvegicus [25]", "value": 7}, {"measurement": "SDL", "setting": "Rattus norvegicus [26]", "value": 17, "unit": "%"}, {"measurement": "Activity", "setting": "Rattus norvegicus [27]", "value": 6}, {"measurement": "SDL", "setting": "Rattus norvegicus [28]", "value": 100, "unit": "%"}, {"measurement": "IC50", "setting": "Rattus norvegicus [29]", "value": 849, "unit": "nM"}, {"measurement": "Activity", "setting": "Rattus norvegicus [30]", "value": 5}]}
